Laboratory results reported in ChEMBL document CHEMBL4680091, “Discovery of Novel Spiro[3H-indole-3,2'-pyrrolidin]-2(1H)-one Compounds as Chemically Stable and Orally Active Inhibitors of the MDM2-p53 Interaction” (J Med Chem, 2016).
Values belong to the compound of their own block, whether it stands above or below them. Calls of active or inactive are those of the source. No cut-off for these calls is given here.

How the values were obtained:
SJSA-1 [1] = test: Antiproliferative activity against human SJSA-1 cells expression wild type p53 incubated for 3 days by Alamar Blue dye based assay; assay type: functional, cell-based; settings: SJSA-1, 72 h
SK-OV-3 = test: Antiproliferative activity against human SK-OV-3 cells expression p53 mutant incubated for 3 days by Alamar Blue dye based assay; assay type: functional, cell-based; settings: SK-OV-3, 72 h
Method in brief: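 p53-mutant SK-OV-3 cells were used in a growth/proliferation assay, with compounds tested up to 25 μM.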

[2] = AUC (0 to 24 hrs) in NMRI mouse at 50 mg/kg, po; assay type: ADME, organism-based; parameters: time < 24 hr, route oral, dose 50 mg/kg; settings: in vivo
Method in brief: (§1)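 Non-tumor-bearing female NMRI nude mice were given a single dose by one of two routes. The iv arm received 5 mg/kg as a bolus in 25% HP-B-CD. The po arm received 50 mg/kg in 0.5% Natrosol (pH 7-8, NaOH titrated). Both used 10 ml/kg. Plasma levels were measured by LC/MS/MS, n=3 per dose group. Parameters came from non-compartmental analysis, with AUC0-24h by linear trapezoidal interpolation.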

[3] = Cmax in NMRI mouse at 50 mg/kg, po; assay type: ADME, organism-based; parameters: route oral, dose 50 mg/kg; settings: in vivo; method in brief: as §1
[4] = Clearance in NMRI mouse at 5 mg/kg, iv; assay type: ADME, organism-based; settings: in vivo; method in brief: as §1
[5] = Volume of distribution at steady state in NMRI mouse at 5 mg/kg, iv; assay type: ADME, organism-based; settings: in vivo, read-out: Vdss; method in brief: as §1
[6] = Oral bio availability in NMRI mouse at 50 mg/kg; assay type: ADME, organism-based; settings: in vivo; method in brief: as §1
SJSA-1 [7] = test: Antitumor activity against human SJSA-1 cells xenografted in BomTac:NMRI-Foxn1^nu mouse assessed as induction of tumor regression at 25 mg/kg, po dosed daily for 13 days; assay type: functional, organism-based; settings: time 13.0 day
Method in brief: (§2)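 NMRI nude mice bearing established subcutaneous SJSA-1 osteosarcoma tumors received oral treatment, with a vehicle control group. There were 8 animals per group. Median tumor volume and median body weight change (% of initial) were tracked.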

SJSA-1 [8] = test: Antitumor activity against human SJSA-1 cells xenografted in BomTac:NMRI-Foxn1^nu mouse assessed as induction of tumor regression at 100 mg/kg, po administered as single dose and measured up to 13 days; assay type: functional, organism-based; settings: time day <=13; method in brief: as §2
[9] = target: E3 ubiquitin-protein ligase Mdm2 (Mus musculus) (UniProt P23804); test: In-vivo inhibition of MDM2 in BomTac:NMRI-Foxn1^nu mouse xenografted with human SJSA-1 cells assessed as induction of CDKN1a mRNA expression at 100 mg/kg, po administered as single dose and measured after 6 to 24 hrs by q-RT-PCR analysis; assay type: functional, organism-based; settings: time 6-24 hrs, TDE = time-dependent effect
Method in brief: (§3)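 Established subcutaneous SJSA-1 xenografts in NMRI nude mice were dosed once orally at 100 mg/kg, or with vehicle. Tumors were harvested 6 h and 24 h after dosing. TP53 target-gene mRNA was quantified by q-RT-PCR.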

[10] = target: E3 ubiquitin-protein ligase Mdm2 (Mus musculus) (UniProt P23804); test: In-vivo inhibition of MDM2 in BomTac:NMRI-Foxn1^nu mouse xenografted with human SJSA-1 cells assessed as induction of MDM2 mRNA expression at 100 mg/kg, po administered as single dose and measured after 6 to 24 hrs by q-RT-PCR analysis; assay type: functional, organism-based; settings: time 6-24 hrs, TDE = time-dependent effect; method in brief: as §3
[11] = target: E3 ubiquitin-protein ligase Mdm2 (Mus musculus) (UniProt P23804); test: In-vivo inhibition of MDM2 in BomTac:NMRI-Foxn1^nu mouse xenografted with human SJSA-1 cells assessed as induction of BBC3 mRNA expression at 100 mg/kg, po administered as single dose and measured after 6 to 24 hrs by q-RT-PCR analysis; assay type: functional, organism-based; settings: time 6-24 hrs, TDE = time-dependent effect; method in brief: as §3
[12] = target: E3 ubiquitin-protein ligase Mdm2 (Mus musculus) (UniProt P23804); test: In-vivo inhibition of MDM2 in BomTac:NMRI-Foxn1^nu mouse xenografted with human SJSA-1 cells assessed as induction of TP53 protein accumulation at 100 mg/kg, po administered as single dose and measured after 6 to 24 hrs by mesoscale assay; assay type: functional, organism-based; settings: time 6-24 hrs
Method in brief: (§4)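 In NMRI nude mice with established subcutaneous SJSA-1 tumors, a single oral 100 mg/kg dose was compared with vehicle. Tumors collected at 6 h and 24 h post-dose were analysed for protein biomarkers by Meso-Scale assay.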

[13] = target: E3 ubiquitin-protein ligase Mdm2 (Mus musculus) (UniProt P23804); test: In-vivo inhibition of MDM2 in BomTac:NMRI-Foxn1^nu mouse xenografted with human SJSA-1 cells assessed as induction of MDM2 protein accumulation at 100 mg/kg, po administered as single dose and measured after 6 to 24 hrs by mesoscale assay; assay type: functional, organism-based; settings: time 6-24 hrs; method in brief: as §4
[14] = target: E3 ubiquitin-protein ligase Mdm2 (Mus musculus) (UniProt P23804); test: In-vivo inhibition of MDM2 in BomTac:NMRI-Foxn1^nu mouse xenografted with human SJSA-1 cells assessed as induction of cleaved caspse-3 protein accumulation at 100 mg/kg, po administered as single dose and measured after 6 to 24 hrs by mesoscale assay; assay type: functional, organism-based; settings: time 6-24 hrs; method in brief: as §4
[15] = target: E3 ubiquitin-protein ligase Mdm2 (Mus musculus) (UniProt P23804); test: In-vivo inhibition of MDM2 in BomTac:NMRI-Foxn1^nu mouse xenografted with human SJSA-1 cells assessed as induction of CDKN1a protein accumulation at 100 mg/kg, po administered as single dose and measured after 6 to 24 hrs by immunohistochemical analysis; assay type: functional, organism-based; settings: time 6-24 hrs
Method in brief: (§5)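 SJSA-1 tumor-bearing NMRI nude mice received one oral dose of 100 mg/kg. Tumors were harvested at 6 h and 24 h. Sections were stained by immunohistochemistry for CDKN1a, TP53 and cleaved CASPASE3.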

[16] = target: E3 ubiquitin-protein ligase Mdm2 (Mus musculus) (UniProt P23804); test: In-vivo inhibition of MDM2 in BomTac:NMRI-Foxn1^nu mouse xenografted with human SJSA-1 cells assessed as induction of TP53 protein accumulation at 100 mg/kg, po administered as single dose and measured after 6 to 24 hrs by immunohistochemical analysis; assay type: functional, organism-based; settings: time 6-24 hrs; method in brief: as §5
[17] = target: E3 ubiquitin-protein ligase Mdm2 (Mus musculus) (UniProt P23804); test: In-vivo inhibition of MDM2 in BomTac:NMRI-Foxn1^nu mouse xenografted with human SJSA-1 cells assessed as induction of cleaved CASPASE3 protein accumulation at 100 mg/kg, po administered as single dose and measured after 6 to 24 hrs by immunohistochemical analysis; assay type: functional, organism-based; settings: time 6-24 hrs; method in brief: as §5
[18] = target: Tumour suppressor p53/oncoprotein Mdm2 (Homo sapiens, UniProt Q00987); test: Inhibition of GST-tagged MDM2 (amino acids 17 to 111 residues)/p53 (unknown origin) interaction incubated for 15 mins by; assay type: protein assay
Tumour suppressor p53/oncoprotein Mdm2, sequence (P04637 whole entry, the tested form may be a part): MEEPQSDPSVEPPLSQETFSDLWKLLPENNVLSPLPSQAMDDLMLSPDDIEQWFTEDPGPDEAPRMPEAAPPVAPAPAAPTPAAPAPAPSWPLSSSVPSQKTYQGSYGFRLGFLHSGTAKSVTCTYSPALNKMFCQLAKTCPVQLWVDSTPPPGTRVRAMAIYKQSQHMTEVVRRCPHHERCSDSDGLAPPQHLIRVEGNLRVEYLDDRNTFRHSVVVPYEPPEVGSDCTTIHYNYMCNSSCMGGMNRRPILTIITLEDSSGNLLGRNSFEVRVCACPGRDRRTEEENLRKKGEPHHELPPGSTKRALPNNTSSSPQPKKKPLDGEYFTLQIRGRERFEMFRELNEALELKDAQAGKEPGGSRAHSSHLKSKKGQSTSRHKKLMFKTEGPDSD
Tumour suppressor p53/oncoprotein Mdm2, sequence (Q00987 whole entry, the tested form may be a part): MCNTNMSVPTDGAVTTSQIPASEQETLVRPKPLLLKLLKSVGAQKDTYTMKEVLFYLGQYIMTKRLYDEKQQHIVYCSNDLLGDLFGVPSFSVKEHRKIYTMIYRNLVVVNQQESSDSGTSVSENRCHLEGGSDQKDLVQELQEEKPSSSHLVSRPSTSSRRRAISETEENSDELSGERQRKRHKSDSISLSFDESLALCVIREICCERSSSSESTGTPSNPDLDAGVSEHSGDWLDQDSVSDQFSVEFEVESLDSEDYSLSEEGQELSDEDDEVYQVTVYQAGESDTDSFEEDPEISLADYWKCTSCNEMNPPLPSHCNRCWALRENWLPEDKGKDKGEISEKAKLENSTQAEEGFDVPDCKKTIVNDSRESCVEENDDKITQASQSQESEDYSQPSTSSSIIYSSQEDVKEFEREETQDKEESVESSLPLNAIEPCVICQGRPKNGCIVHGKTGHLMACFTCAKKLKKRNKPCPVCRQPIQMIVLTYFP

E3 ubiquitin-protein ligase Mdm2 (Mus musculus), sequence (P23804 whole entry): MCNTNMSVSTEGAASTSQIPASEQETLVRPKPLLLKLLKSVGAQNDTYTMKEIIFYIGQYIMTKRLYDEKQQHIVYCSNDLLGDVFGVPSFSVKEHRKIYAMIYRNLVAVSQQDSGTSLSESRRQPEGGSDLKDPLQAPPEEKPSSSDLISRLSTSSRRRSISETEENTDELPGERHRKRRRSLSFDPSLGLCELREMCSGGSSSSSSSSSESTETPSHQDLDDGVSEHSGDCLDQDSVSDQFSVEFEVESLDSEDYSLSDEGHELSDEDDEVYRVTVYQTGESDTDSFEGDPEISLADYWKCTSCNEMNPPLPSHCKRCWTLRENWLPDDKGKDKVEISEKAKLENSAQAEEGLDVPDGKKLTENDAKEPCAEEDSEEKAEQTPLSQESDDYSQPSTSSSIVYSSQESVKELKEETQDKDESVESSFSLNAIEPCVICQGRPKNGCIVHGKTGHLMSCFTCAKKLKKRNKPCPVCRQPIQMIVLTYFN

IC50 (SJSA-1 [1]): 1450 nM
IC50 (SK-OV-3): > 25000 nM
AUC(0-t) at 24 h [2]: 100 µM·h
Cmax [3]: 6.9 µM
clearance [4]: 7.4 mL/min/kg
Vd [5]: 2 L/kg
bioavailability [6]: 58%
SMILES: NC(=O)c1ccc([C@H]2C[C@H]3[C@@H](N2)[C@H](c2cccc(Cl)c2F)[C@]2(C(=O)Nc4cc(Cl)ccc42)N3CC2CC2)cc1

inhibition [9]: Tde
inhibition [10]: Tde
inhibition [11]: Tde
inhibition [12]: Active
inhibition [13]: Active
inhibition [14]: Active
inhibition [15]: Active
inhibition [16]: Active
inhibition [17]: Active
IC50 (SJSA-1 [1]): 471 nM
IC50 (SK-OV-3): > 25000 nM
AUC(0-t) at 24 h [2]: 264 µM·h
Cmax [3]: 21.3 µM
clearance [4]: 7.1 mL/min/kg
Vd [5]: 2.1 L/kg
SMILES: O=C(O)c1ccc([C@H]2C[C@H]3[C@@H](N2)[C@H](c2cccc(Cl)c2F)[C@]2(C(=O)Nc4cc(Cl)ccc42)N3CC2CC2)cc1
Activity (SJSA-1 [7]): Active
Activity (SJSA-1 [8]): Active

IC50 (SJSA-1 [1]): 287 nM
IC50 (SK-OV-3): > 25000 nM
SMILES: CCOc1cccc(CN2[C@H]3CCN(CC(=O)O)[C@H]3[C@H](c3cccc(Cl)c3F)[C@]23C(=O)Nc2cc(Cl)ccc23)c1

IC50 [18]: 18600 nM
SMILES: O=C(O)C[C@@H]1N[C@@]2(C(=O)Nc3cc(Cl)ccc32)[C@@H](c2cccc(Cl)c2)[C@@H]1[N+](=O)[O-] (racemic)

IC50 [18]: 74000 nM
SMILES: C[C@@H]1N[C@@]2(C(=O)Nc3cc(Cl)ccc32)[C@@H](c2cccc(Cl)c2)[C@@H]1N (racemic)

IC50 [18]: 57 nM
SMILES: CCOc1cccc(CN2[C@@H](C)[C@@H](N)[C@H](c3cccc(Cl)c3F)[C@]23C(=O)Nc2cc(Cl)ccc23)c1 (racemic)

IC50 [18]: 229 nM
SMILES: CC(=O)N[C@@H]1[C@H](C)N(CC2CC2)[C@@]2(C(=O)Nc3cc(Cl)ccc32)[C@H]1c1cccc(Cl)c1F

IC50 [18]: 819 nM
SMILES: CC(C)(C)CN1C[C@@H](N)[C@H](c2cccc(Cl)c2)[C@]12C(=O)Nc1cc(Cl)ccc12

IC50 [18]: 1080 nM
SMILES: CC(C)CCN1[C@@H](C)[C@@H](N)[C@H](c2cccc(Cl)c2)[C@]12C(=O)Nc1cc(Cl)ccc12 (racemic)

IC50 [18]: 34 nM
SMILES: CCOc1cccc(CN2[C@@H](C)[C@@H](N)[C@H](c3cccc(Cl)c3F)[C@]23C(=O)Nc2cc(Cl)ccc23)c1

IC50 [18]: 80 nM
SMILES: O=C(O)CN1CC[C@H]2[C@@H]1[C@H](c1cccc(Cl)c1)[C@]1(C(=O)Nc3cc(Cl)ccc31)N2CC1CC1 (racemic)

IC50 [18]: 15200 nM
SMILES: O=C1Nc2cc(Cl)ccc2[C@]12N[C@@H](Cc1c[nH]cn1)[C@@H]([N+](=O)[O-])[C@@H]2c1cccc(Cl)c1 (racemic)

IC50 [18]: 39 nM
SMILES: O=C(O)CN1CC[C@H]2[C@@H]1[C@H](c1cccc(Cl)c1F)[C@]1(C(=O)Nc3cc(Cl)ccc31)N2CC1CC1 (racemic)

IC50 [18]: 107 nM
SMILES: C[C@H]1[C@@H](NCc2ccc(C(=O)O)cc2)[C@H](c2cccc(Cl)c2F)[C@]2(C(=O)Nc3cc(Cl)ccc32)N1CC1CC1

IC50 [18]: 563 nM
SMILES: C[C@H]1[C@@H](N)[C@H](c2cccc(Cl)c2)[C@]2(C(=O)Nc3cc(Cl)ccc32)N1CC1CC1

IC50 [18]: 944 nM
SMILES: CC(C)CN1C[C@@H](N)[C@H](c2cccc(Cl)c2)[C@]12C(=O)Nc1cc(Cl)ccc12
